Source: article PMC3306499 (ACS Chemical Biology, 2012)

Key:
human A3G (APOBEC3G) = human A3G (APOBEC3G) (Homo sapiens, UniProt Q9HC16); experiment: fluorescence-based ssDNA cytosine deaminase assay, A3G; assay type: biochemical; conditions: read-out: IC50 Values A3G; dose response, purified full-length A3G-mycHis
human A3A (APOBEC3A) = human A3A (APOBEC3A) (Homo sapiens, UniProt P31941); experiment: fluorescence-based ssDNA cytosine deaminase assay, A3A; assay type: biochemical; conditions: read-out: IC50 Values A3A; dose response, purified A3A-mycHis
[1] = target: E. coli uracil DNA glycosylase (UDG) (Escherichia coli, UniProt P12295); experiment: UDG assay; assay type: biochemical; conditions: read-out: IC50 Values UDG; no deaminase, uracil ssDNA substrate
HIV-1 RNase H = HIV-1 RNase H (Human immunodeficiency virus type 1 group M subtype B, UniProt P04585); experiment: HIV-1 RNase H inhibition assay; assay type: biochemical; conditions: read-out: IC50 Values RNase H; A3G inhibitors, this study
A3G-ssDNA complex = A3G-ssDNA complex (Homo sapiens, UniProt Q9HC16); experiment: EMSA of A3G-ssDNA complex formation; assay type: binding; conditions: 0.64 μM A3G, 0.08 μM ssDNA, 50 μM compound, dose response 2, 5, 10 μM
A3G-C308A = A3G-C308A (Homo sapiens, UniProt Q9HC16, C308A); experiment: deaminase assay with A3G-C308A mutant; assay type: biochemical; conditions: varying concentrations, parallel to wildtype A3G
Summary of the method: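 Full-length human A3G-C308A-mycHis and wildtype A3G were purified from HEK293T cells via the C-terminal His6 tag and assayed in parallel over varying test compound concentrations. Enzyme was diluted in Tris pH 7.4 buffer with protease inhibitors, then incubated 2 h at 37 °C with 10 pmol 6-FAM/TAMRA ssDNA and UDG. NaOH was added for 30 min at 37 °C, then neutralised. Fluorescence read at ex 490/em 520 nm.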

A3G C321A = A3G C321A (Homo sapiens, UniProt Q9HC16, C321A); experiment: deaminase assay with A3G-C321A mutant; assay type: biochemical; conditions: dose response, parallel to wildtype A3G
Summary of the method: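 Wildtype A3G and the C321A mutant were purified side by side as myc-His proteins (>80% homogeneity) from HEK293T cells and tested at varying test compound concentrations. Reactions ran 2 h at 37 °C with 6-FAM/TAMRA ssDNA and UDG, followed by NaOH cleavage, neutralisation and fluorescence at 490/520 nm. Triplicates were normalised to DMSO-only controls and given as mean with SD.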

full-length A3G Cys321 = full-length A3G Cys321 (Homo sapiens, UniProt Q9HC16); experiment: LC-MS/MS of tryptic peptides of inhibitor-treated A3G; assay type: binding; conditions: full-length A3G incubated with compound, in-gel trypsin digestion
murine model of diabetes = conditions: oral dosing; cited from earlier work

Chain of A3G C321A (Q9HC16 whole entry C321A): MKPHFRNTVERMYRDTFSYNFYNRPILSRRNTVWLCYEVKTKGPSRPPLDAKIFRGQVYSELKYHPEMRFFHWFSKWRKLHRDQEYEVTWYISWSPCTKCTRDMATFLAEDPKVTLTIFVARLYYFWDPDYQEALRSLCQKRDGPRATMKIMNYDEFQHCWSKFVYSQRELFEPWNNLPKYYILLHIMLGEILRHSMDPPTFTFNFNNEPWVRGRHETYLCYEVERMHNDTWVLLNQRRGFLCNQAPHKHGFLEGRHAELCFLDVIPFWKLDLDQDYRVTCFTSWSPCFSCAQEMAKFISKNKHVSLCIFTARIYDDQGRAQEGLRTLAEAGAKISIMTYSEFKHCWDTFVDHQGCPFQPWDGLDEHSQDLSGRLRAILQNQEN
Chain of A3G-C308A (Q9HC16 whole entry C308A): as the sequence (Q9HC16 whole entry C321A) above, with C308A, A321C counted along it
Chain of E. coli uracil DNA glycosylase (UDG) (P12295 whole entry): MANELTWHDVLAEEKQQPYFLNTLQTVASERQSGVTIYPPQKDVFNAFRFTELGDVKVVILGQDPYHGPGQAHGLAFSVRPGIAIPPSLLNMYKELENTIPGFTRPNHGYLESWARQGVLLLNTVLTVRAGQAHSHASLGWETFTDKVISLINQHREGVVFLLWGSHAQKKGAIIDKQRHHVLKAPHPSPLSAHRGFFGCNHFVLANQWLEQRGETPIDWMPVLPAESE
Chain of A3G-ssDNA complex (Q9HC16 whole entry, one chain of several): as the sequence (Q9HC16 whole entry C321A) above, with A321C counted along it
Chain of full-length A3G Cys321 (Q9HC16 whole entry): as the sequence (Q9HC16 whole entry C321A) above, with A321C counted along it
Chain of human A3G (APOBEC3G) (Q9HC16 whole entry): as the sequence (Q9HC16 whole entry C321A) above, with A321C counted along it
Chain of human A3A (APOBEC3A) (P31941 whole entry): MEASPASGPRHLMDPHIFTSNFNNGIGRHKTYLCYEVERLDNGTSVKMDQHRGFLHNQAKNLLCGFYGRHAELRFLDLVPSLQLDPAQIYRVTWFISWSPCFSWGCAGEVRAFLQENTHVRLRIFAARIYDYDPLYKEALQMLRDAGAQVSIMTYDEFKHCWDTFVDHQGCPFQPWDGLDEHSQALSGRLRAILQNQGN

CN(N=O)c1ccc(O)c(O)c1 [MN30, Methyl-3,4-dephostatin]
IC50 (human A3G (APOBEC3G)): 9.1 µM
IC50 (human A3A (APOBEC3A)): > 200 µM
IC50 [1]: > 200 µM
IC50 (HIV-1 RNase H): > 25 µM
inhibition of A3G's ssDNA binding activity (A3G-ssDNA complex formation) (A3G-ssDNA complex): no inhibition
susceptibility of A3G-C308A deaminase activity to inhibition (A3G-C308A): wildtype susceptibility
susceptibility of A3G C321A deaminase activity to inhibition (A3G C321A): fully resistant
mass addition to C321 containing tryptic peptide (covalent modification) (full-length A3G Cys321): 167.11 Da
efficacy in a murine model of diabetes (murine model of diabetes): demonstrated efficacy
